# pIC50: −log10 of the molar value. Active and inactive are the calls of the source. No cut-off for these calls is given here. Starred links: 1 amine or outer side, 2 acyl side, 3 side chain; linkers in the order of their positions; H or OH if unused. Non-standard residues stand in square brackets, D forms with d. Residues, ends and D or L forms follow the SMILES beside them. *: point of attachment. X1 = COc1ccc(-c2cc(N*)c(C(=O)O)s2)cc1; AEEA = NCCOCCOCC(=O)O; CO = O=C([*:1])[*:2]
# Molecular target: T1, 2-heptyl-4(1H)-quinolone synthase PqsD (Pseudomonas aeruginosa) (UniProt A0A0C7ACN7)
# T1 sequence (whole entry): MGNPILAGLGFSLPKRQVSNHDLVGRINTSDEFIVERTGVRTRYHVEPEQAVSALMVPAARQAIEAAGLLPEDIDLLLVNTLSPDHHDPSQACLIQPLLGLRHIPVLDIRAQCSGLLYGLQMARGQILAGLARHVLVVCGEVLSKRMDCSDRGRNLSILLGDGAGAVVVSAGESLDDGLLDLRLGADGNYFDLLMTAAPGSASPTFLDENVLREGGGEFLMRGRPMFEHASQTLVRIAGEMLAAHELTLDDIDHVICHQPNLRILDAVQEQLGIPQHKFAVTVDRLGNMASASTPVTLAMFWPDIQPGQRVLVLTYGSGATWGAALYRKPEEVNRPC
# Assay: Inhibition of recombinant His6-tagged Pseudomonas aeruginosa PqsD expressed in Escherichia coli BL21 (deltaDE3) using anthraniloyl-CoA/beta-ketodecanoic acid as substrate assessed as HHQ formation at 50 uM preincubated for 10 mins followed by substrate addition by HPLC/MS-MS analysis relative to control
# Outline: (§1)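 His6-PqsD was expressed in E. coli BL21(DE3) (IPTG, 16 °C, 16 h) and purified by single-step affinity. Assay buffer was 0.05 M MOPS pH 7.0 with 0.005% Triton X-100, plus 0.1 µM enzyme and inhibitor (0.5% DMSO final). After 10 min preincubation at 37 °C, anthraniloyl-CoA was added; β-ketodecanoic acid was the second substrate. HHQ was measured by HPLC-MS against DMSO controls set to 100%.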
row,inhibition,SMILES
1,40%,COc1ccc(-c2cc(NC(=O)N[C@@H](Cc3c[nH]cn3)C(=O)O)c(C(=O)O)s2)cc1
2,inactive,O=C(Nc1ccsc1C(=O)O)N[C@@H](Cc1ccccc1)C(=O)O

# Tested on: Pseudomonas aeruginosa PA14
# Assay: Inhibition of PqsD in Pseudomonas aeruginosa PA14 assessed as reduction of HHQ level at 250 uM after 16 hrs by UHPLC-MS/MS analysis relative to control
row,inhibition,SMILES
1,inactive,COc1ccc(-c2cc(NC(=O)N[C@@H](Cc3ccccc3)C(=O)SCCNC(C)=O)c(C(=O)O)s2)cc1
2,16%,COc1ccc(-c2cc(NC(=O)N[C@@H](Cc3c[nH]cn3)C(=O)O)c(C(=O)O)s2)cc1

row,SMILES,inhibition
1,CC[C@H](C)[C@H](NC(=O)[C@H](CCCNC(=N)N)NC(=O)[C@H](CCCNC(=N)N)NC(=O)[C@H](Cc1ccccc1)NC(=O)[C@H](CC(C)C)NC(=O)[C@H](CCCNC(=N)N)NC(=O)[C@H](CCCNC(=N)N)NC(=O)COCCOCCNC(=O)[C@H](Cc1ccccc1)NC(=O)Nc1cc(-c2ccc(OC)cc2)sc1C(=O)O)C(=O)N[C@@H](CC(C)C)C(=O)N[C@@H](CCCNC(=N)N)C(=O)N[C@@H](Cc1c[nH]c2ccccc12)C(=O)N[C@@H](CC(C)C)C(=O)O ({X1-CO}-F[AEEA]RRLFRRILRWL-OH),inactive

# Tested on: Pseudomonas aeruginosa
# Assay: Binding affinity to recombinant His6-tagged Pseudomonas aeruginosa PqsD/anthraniloyl-CoA complex at 25 to 100 uM by surface plasmon resonance analysis
# Outline: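 His6-PqsD on an SPR sensor chip. Running buffer was HEPES pH 7.4, 150 mM NaCl, 5% DMSO, 0.05% polysorbate 20. ACoA (100 µM) was injected for about 40 min to saturate the binding site, then flushed at higher flow for 30 min. Compounds were injected in sequence and equilibrium responses compared with untreated PqsD. Run in duplicate.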
row,Activity,SMILES
1,Active,O=C(Nc1cc(-c2ccc(-c3ccc(CO)cc3)cc2)sc1C(=O)O)N[C@@H](Cc1ccccc1)C(=O)O

# Molecular target: T2, 2-heptyl-4(1H)-quinolone synthase PqsD (Pseudomonas aeruginosa, UniProt A0A0C7ACN7)
# T2 sequence (A0A0C7ACN7 whole entry): T1 sequence (whole entry)
# Assay: (§2) Inhibition of recombinant His6-tagged Pseudomonas aeruginosa PqsD expressed in Escherichia coli BL21 (deltaDE3) using anthraniloyl-CoA/beta-ketodecanoic acid as substrate assessed as HHQ formation preincubated for 10 mins followed by substrate addition by HPLC/MS-MS analysis
# Outline: as §1
row,SMILES,pIC50
1,COc1ccc(-c2cc(NC(=O)N[C@@H](CO)C(=O)O)c(C(=O)O)s2)cc1,4.72
2,O=C(Nc1cc(-c2ccc(O)cc2)sc1C(=O)O)N[C@@H](Cc1ccccc1)C(=O)O,4.67
3,O=[N+]([O-])c1ccccc1C(O)c1ccccc1 (stereo not given),6.00
4,COc1ccc(-c2cc(NC(=O)N[C@@H](Cc3ccc(O)cc3)C(=O)O)c(C(=O)O)s2)cc1,4.54
5,COc1ccc(-c2cc(NC(=O)N[C@H](C(=O)O)C(C)C)c(C(=O)O)s2)cc1,4.50
6,COc1ccc(-c2cc(NC(=O)N[C@@H](CCc3ccccc3)C(=O)O)c(C(=O)O)s2)cc1,4.47
7,COc1ccc(-c2cc(NC(=O)NCC(=O)O)c(C(=O)O)s2)cc1,5.15
8,COc1ccc(-c2cc(NC(=O)N[C@@H](Cc3ccccc3)C(=O)O)c(C(=O)O)s2)c(C)c1,5.12
9,COc1ccc(-c2cc(NC(=O)N[C@@H](Cc3ccccc3)C(=O)O)c(C(=O)O)s2)cc1,6.30
10,COc1ccc(-c2cc(NC(=O)N[C@@H](Cc3c[nH]c4ccccc34)C(=O)O)c(C(=O)O)s2)cc1,5.30
11,O=C(Nc1cc(-c2cccc(-c3ccc(CO)cc3)c2)sc1C(=O)O)N[C@@H](Cc1ccccc1)C(=O)O,4.71
12,O=C(Nc1cc(-c2ccc(-c3ccccc3)cc2)sc1C(=O)O)N[C@@H](Cc1ccccc1)C(=O)O,5.57

# The remaining lines, values ahead:
row,pIC50,SMILES
1,4.49,COc1ccc(-c2cc(NC(=O)N[C@@H](Cc3ccccc3)C(=O)SCCNC(C)=O)c(C(=O)O)s2)cc1
2,4.52,COc1ccc(-c2cc(NC(=O)N[C@@H](CCC(=O)O)C(=O)O)c(C(=O)O)s2)cc1
3,4.86,COc1ccc(-c2cc(NC(=O)N[C@@H](Cc3ccc(Cl)cc3)C(=O)O)c(C(=O)O)s2)cc1
4,4.88,COc1ccc(-c2cc(NC(=O)N[C@@H](CC(N)=O)C(=O)O)c(C(=O)O)s2)cc1
5,4.94,COc1ccc(-c2cc(NC(=O)N[C@@H](Cc3ccccc3)C(=O)O)cs2)cc1
6,5.15,COc1ccc(-c2cc(NC(=O)NCP(=O)(O)O)c(C(=O)O)s2)cc1
7,5.21,O=C(Nc1cc(-c2cccc(-c3ccccc3)c2)sc1C(=O)O)N[C@@H](Cc1ccccc1)C(=O)O
8,5.42,O=C(Nc1cc(-c2ccccc2)sc1C(=O)O)N[C@@H](Cc1ccccc1)C(=O)O
9,5.70,O=[N+]([O-])c1ccccc1CO
10,6.44,O=C(Nc1cc(-c2ccc(-c3ccc(C(O)c4ccccc4[N+](=O)[O-])cc3)cc2)sc1C(=O)O)N[C@@H](Cc1ccccc1)C(=O)O (stereo not given in full)
11,6.85,O=C(Nc1cc(-c2ccc(-c3ccc(CO)cc3)cc2)sc1C(=O)O)N[C@@H](Cc1ccccc1)C(=O)O

# Molecular target: T1, 2-heptyl-4(1H)-quinolone synthase PqsD (Pseudomonas aeruginosa)
# Assay: as §2
# Outline: as §1
row,SMILES,inhibition
1,CC[C@H](C)[C@H](NC(=O)[C@H](CCCNC(=N)N)NC(=O)[C@H](CCCNC(=N)N)NC(=O)[C@H](Cc1ccccc1)NC(=O)[C@H](CC(C)C)NC(=O)[C@H](CCCNC(=N)N)NC(=O)[C@H](CCCNC(=N)N)NC(=O)COCCOCCNC(=O)[C@H](Cc1ccccc1)NC(=O)Nc1cc(-c2ccc(OC)cc2)sc1C(=O)O)C(=O)N[C@@H](CC(C)C)C(=O)N[C@@H](CCCNC(=N)N)C(=O)N[C@@H](Cc1c[nH]c2ccccc12)C(=O)N[C@@H](CC(C)C)C(=O)O ({X1-CO}-F[AEEA]RRLFRRILRWL-OH),Active
